# Assay results as given in ChEMBL document CHEMBL4145650, “Napabucasin and Related Heterocycle-Fused Naphthoquinones as STAT3 Inhibitors with Antiproliferative Activity against Cancer Cells” (J Nat Prod, 2018).
# pIC50: −log10 of the molar value. Activity calls are given as the source filed them. No cut-off for these calls is given here.
# Assays:
# MDA-MB-231 [1] = experiment: Antiproliferative activity against human MDA-MB-231 cells measured after 48 hrs by MTT assay; assay type: functional, cell-based; settings: MDA-MB-231, 48 h
# Summary of the method: (§1)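 Cells kept in 10% FBS medium with penicillin/streptomycin/L-glutamine at 37 °C, 5% CO2 (MDA-MB-231 in DMEM, K562 in RPMI 1640). Viability read by MTT reduction to formazan after 48 h of exposure. IC50 obtained by nonlinear regression against vehicle control, given as mean ±SD of three independent experiments (n = 2 where footnoted).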
# K562 [2] = experiment: Antiproliferative activity against human K562 cells measured after 48 hrs by MTT assay; assay type: functional, cell-based; settings: K562, 48 h; summary of the method: as §1
# MDA-MB-231 [3] = experiment: Induction of apoptosis in human MDA-MB-231 cells assessed as viable cells at 10 umol/L measured after 2 hrs by annexin-V-FITC/7-AAD staining based flow cytometric analysis (reference value: 97 to 98%); assay type: functional; settings: MDA-MB-231, 2 h, read-out: Activity
# MDA-MB-231 [4] = experiment: Induction of apoptosis in human MDA-MB-231 cells assessed as viable cells at 10 umol/L measured after 4 hrs by annexin-V-FITC/7-AAD staining based flow cytometric analysis (reference value: 97 to 98%); assay type: functional; settings: MDA-MB-231, 4 h, read-out: Activity
# MDA-MB-231 [5] = experiment: Induction of apoptosis in human MDA-MB-231 cells assessed as viable cells at 10 umol/L measured after 6 hrs by annexin-V-FITC/7-AAD staining based flow cytometric analysis (reference value: 97 to 98%); assay type: functional; settings: MDA-MB-231, 6 h, read-out: Activity
# MDA-MB-231 [6] = experiment: Induction of apoptosis in human MDA-MB-231 cells assessed as viable cells at 10 umol/L measured after 8 hrs by annexin-V-FITC/7-AAD staining based flow cytometric analysis (reference value: 97 to 98%); assay type: functional; settings: MDA-MB-231, 8 h, read-out: Activity
# MDA-MB-231 [7] = experiment: Induction of apoptosis in human MDA-MB-231 cells assessed as viable cells at 10 umol/L measured after 24 hrs by annexin-V-FITC/7-AAD staining based flow cytometric analysis (reference value: 97 to 98%); assay type: functional; settings: MDA-MB-231, 24 h, read-out: Activity
# MDA-MB-231 [8] = experiment: Induction of apoptosis in human MDA-MB-231 cells assessed as early apoptotic cells at 10 umol/L measured after 6 hrs by annexin-V-FITC/7-AAD staining based flow cytometric analysis relative to control; assay type: functional
# MDA-MB-231 [9] = experiment: Induction of apoptosis in human MDA-MB-231 cells assessed as early apoptotic cells at 10 umol/L measured after 8 hrs by annexin-V-FITC/7-AAD staining based flow cytometric analysis relative to control; assay type: functional
# MDA-MB-231 [10] = experiment: Induction of apoptosis in human MDA-MB-231 cells assessed as early apoptotic cells at 10 umol/L measured after 24 hrs by annexin-V-FITC/7-AAD staining based flow cytometric analysis relative to control; assay type: functional
# MDA-MB-231 [11] = experiment: Induction of apoptosis in human MDA-MB-231 cells assessed as late apoptotic cells at 10 umol/L measured after 6 hrs by annexin-V-FITC/7-AAD staining based flow cytometric analysis relative to control; assay type: functional
# MDA-MB-231 [12] = experiment: Induction of apoptosis in human MDA-MB-231 cells assessed as late apoptotic cells at 10 umol/L measured after 8 hrs by annexin-V-FITC/7-AAD staining based flow cytometric analysis relative to control; assay type: functional
# MDA-MB-231 [13] = experiment: Induction of apoptosis in human MDA-MB-231 cells assessed as late apoptotic cells at 10 umol/L measured after 24 hrs by annexin-V-FITC/7-AAD staining based flow cytometric analysis relative to control; assay type: functional
# MDA-MB-231 [14] = experiment: Cell cycle arrest in human MDA-MB-231 cells assessed as accumulation at sub-G0 phase at 1 uM measured after 24 hrs by propidium iodide staining based flow cytometry (reference value: 3%); assay type: functional
# MDA-MB-231 [15] = experiment: Cell cycle arrest in human MDA-MB-231 cells assessed as accumulation at G1 phase at 1 uM measured after 24 hrs by propidium iodide staining based flow cytometry (reference value: 62%); assay type: functional
# MDA-MB-231 [16] = experiment: Cell cycle arrest in human MDA-MB-231 cells assessed as accumulation at S phase at 1 uM measured after 24 hrs by propidium iodide staining based flow cytometry (reference value: 12%); assay type: functional
# MDA-MB-231 [17] = experiment: Cell cycle arrest in human MDA-MB-231 cells assessed as accumulation at G2 phase at 1 uM measured after 24 hrs by propidium iodide staining based flow cytometry (reference value: 23%); assay type: functional
# MDA-MB-231 [18] = experiment: Cell cycle arrest in human MDA-MB-231 cells assessed as accumulation at sub-G0 phase at 3 uM measured after 24 hrs by propidium iodide staining based flow cytometry (reference value: 3%); assay type: functional
# MDA-MB-231 [19] = experiment: Cell cycle arrest in human MDA-MB-231 cells assessed as accumulation at G1 phase at 3 uM measured after 24 hrs by propidium iodide staining based flow cytometry (reference value: 62%); assay type: functional
# MDA-MB-231 [20] = experiment: Cell cycle arrest in human MDA-MB-231 cells assessed as accumulation at S phase at 3 uM measured after 24 hrs by propidium iodide staining based flow cytometry (reference value: 12%); assay type: functional
# MDA-MB-231 [21] = experiment: Cell cycle arrest in human MDA-MB-231 cells assessed as accumulation at G2 phase at 3 uM measured after 24 hrs by propidium iodide staining based flow cytometry (reference value: 23%); assay type: functional
# MDA-MB-231 [22] = experiment: Cell cycle arrest in human MDA-MB-231 cells assessed as accumulation at sub-G0 phase at 10 uM measured after 24 hrs by propidium iodide staining based flow cytometry (reference value: 3%); assay type: functional
# MDA-MB-231 [23] = experiment: Cell cycle arrest in human MDA-MB-231 cells assessed as accumulation at G1 phase at 10 uM measured after 24 hrs by propidium iodide staining based flow cytometry (reference value: 62%); assay type: functional
# MDA-MB-231 [24] = experiment: Cell cycle arrest in human MDA-MB-231 cells assessed as accumulation at S phase at 10 uM measured after 24 hrs by propidium iodide staining based flow cytometry (reference value: 12%); assay type: functional
# MDA-MB-231 [25] = experiment: Cell cycle arrest in human MDA-MB-231 cells assessed as accumulation at G2 phase at 10 uM measured after 24 hrs by propidium iodide staining based flow cytometry (reference value: 23%); assay type: functional
# MDA-MB-231 [26] = experiment: Cell cycle arrest in human MDA-MB-231 cells assessed as accumulation at sub-G0 phase at 30 uM measured after 24 hrs by propidium iodide staining based flow cytometry (reference value: 3%); assay type: functional
# MDA-MB-231 [27] = experiment: Cell cycle arrest in human MDA-MB-231 cells assessed as accumulation at G1 phase at 30 uM measured after 24 hrs by propidium iodide staining based flow cytometry (reference value: 62%); assay type: functional
# MDA-MB-231 [28] = experiment: Cell cycle arrest in human MDA-MB-231 cells assessed as accumulation at S phase at 30 uM measured after 24 hrs by propidium iodide staining based flow cytometry (reference value: 12%); assay type: functional
# MDA-MB-231 [29] = experiment: Cell cycle arrest in human MDA-MB-231 cells assessed as accumulation at G2 phase at 30 uM measured after 24 hrs by propidium iodide staining based flow cytometry (reference value: 23%); assay type: functional
# MDA-MB-231 [30] = experiment: Induction of superoxide generation in human MDA-MB-231 cells at 5 umol/L measured after 24 hrs by DHE staining based flow cytometry; assay type: functional, cell-based
# Summary of the method: (§2)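 Cells were treated with compound at 5 μmol/L or DMSO for 24 h, with or without dicoumarol preincubation (5 μmol/L, 30 min), then stained with DHE for 30 min. 2-OH-DHE fluorescence was read by flow cytometry and expressed relative to vehicle control. At least three independent measurements.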
# MDA-MB-231 [31] = experiment: Induction of superoxide generation in human MDA-MB-231 cells at 5 umol/L measured after 24 hrs in presence of NQO1 inhibitor dicoumarol by DHE staining based flow cytometry; assay type: functional, cell-based; summary of the method: as §2
# K562 [32] = experiment: Induction of superoxide generation in human K562 cells at 5 umol/L measured after 24 hrs in presence of NQO1 inhibitor dicoumarol by DHE staining based flow cytometry; assay type: functional, cell-based; summary of the method: as §2
smiles,measurement,setting,value
O=C1C(=O)c2ccoc2-c2ccccc21,pIC50,MDA-MB-231 [1],5.74
same,pIC50,K562 [2],5.55
same,viability at 10 µM,MDA-MB-231 [3],96%
same,viability at 10 µM,MDA-MB-231 [4],95%
same,viability at 10 µM,MDA-MB-231 [5],91%
same,viability at 10 µM,MDA-MB-231 [6],87%
same,viability at 10 µM,MDA-MB-231 [7],32%
same,Activity,MDA-MB-231 [8],4%
same,Activity,MDA-MB-231 [9],6%
same,Activity,MDA-MB-231 [10],15%
same,Activity,MDA-MB-231 [11],6%
same,Activity,MDA-MB-231 [12],8%
same,Activity,MDA-MB-231 [13],54%
same,Activity,MDA-MB-231 [14],3%
same,Activity,MDA-MB-231 [15],64%
same,Activity,MDA-MB-231 [16],15%
same,Activity,MDA-MB-231 [17],19%
same,Activity,MDA-MB-231 [18],inactive
same,Activity,MDA-MB-231 [19],59%
same,Activity,MDA-MB-231 [20],15%
same,Activity,MDA-MB-231 [21],25%
same,Activity,MDA-MB-231 [22],inactive
same,Activity,MDA-MB-231 [23],60%
same,Activity,MDA-MB-231 [24],15%
same,Activity,MDA-MB-231 [25],24%
same,Activity,MDA-MB-231 [26],inactive
same,Activity,MDA-MB-231 [27],62%
same,Activity,MDA-MB-231 [28],14%
same,Activity,MDA-MB-231 [29],22%
same,Activity,MDA-MB-231 [30],Active
same,Activity,MDA-MB-231 [31],Active
same,Activity,K562 [32],inactive
O=C1c2ccccc2C(=O)c2occc21,pIC50,MDA-MB-231 [1],< 5.00
same,pIC50,K562 [2],5.28
CC1(C)CCC2=C(O1)C(=O)c1ccccc1C2=O [ALPHA-LAPACHONE],pIC50,MDA-MB-231 [1],< 5.00
same,pIC50,K562 [2],< 5.00
